≈ marks a conversion by molar mass, not a printed value. Calls of active or inactive are those of the source. The calls are words filed in the database; no cut-off is given here.
Columns and labels:
Staphylococcus aureus [1] = test: Antibacterial activity against methicillin-resistant Staphylococcus aureus NRS107 after 20 hrs by broth microdilution assay; type: functional; conditions: NRS107, 20 h
Method in brief: (§1)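 Broth microdilution per CLSI in cation-adjusted Mueller Hinton broth. Compounds serially diluted, in triplicate. Incubation at 37 °C for at least 20 hours. MIC taken as the lowest concentration with no visible bacterial growth.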

Staphylococcus aureus [2] = test: Bactericidal activity against methicillin-resistant Staphylococcus aureus USA300 up to 18 hrs by broth microdilution assay; type: functional; conditions: USA300, 18 h, read-out: MBC99.9
Staphylococcus aureus [3] = test: Antibacterial activity against methicillin-resistant Staphylococcus aureus NRS119 after 20 hrs by broth microdilution assay; type: functional; conditions: NRS119, 20 h; method in brief: as §1
Staphylococcus aureus [4] = test: Bactericidal activity against methicillin-resistant Staphylococcus aureus NRS119 up to 18 hrs by broth microdilution assay; type: functional; conditions: NRS119, 18 h, read-out: MBC99.9
Staphylococcus aureus [5] = test: Antibacterial activity against methicillin-resistant Staphylococcus aureus NRS123 (USA400) after 20 hrs by broth microdilution assay; type: functional; method in brief: as §1
Staphylococcus aureus [6] = test: Bactericidal activity against methicillin resistant Staphylococcus aureus NRS123 (USA400) up to 18 hrs by broth microdilution assay; type: functional; conditions: read-out: MBC99.9
Staphylococcus aureus [7] = test: Antibacterial activity against vancomycin-resistant Staphylococcus aureus VRS10 after 20 hrs by broth microdilution assay; type: functional; conditions: VRS10, 20 h; method in brief: as §1
Staphylococcus aureus [8] = test: Bactericidal activity against methicillin resistant vancomycin-resistant Staphylococcus aureus VRS10 up to 18 hrs by broth microdilution assay; type: functional; conditions: VRS10, 18 h, read-out: MBC99.9
Staphylococcus aureus [9] = test: Antibacterial activity against vancomycin-resistant Staphylococcus aureus VRS11a after 20 hrs by broth microdilution assay; type: functional; method in brief: as §1
Staphylococcus aureus [10] = test: Bactericidal activity against methicillin resistant vancomycin-resistant Staphylococcus aureus VRS11a up to 18 hrs by broth microdilution assay; type: functional; conditions: read-out: MBC99.9
Staphylococcus aureus [11] = test: Antibacterial activity against vancomycin-resistant Staphylococcus aureus VRS12 after 20 hrs by broth microdilution assay; type: functional; conditions: VRS12, 20 h; method in brief: as §1
Staphylococcus aureus [12] = test: Bactericidal activity against methicillin resistant vancomycin-resistant Staphylococcus aureus VRS12 up to 18 hrs by broth microdilution assay; type: functional; conditions: VRS12, 18 h, read-out: MBC99.9
Method in brief: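 MBC set up from the MIC plates. Aliquots from wells with no growth spotted onto tryptic soy agar and incubated at 37 °C for at least 18 hours. MBC taken as the lowest concentration giving 99.9% inhibition of bacterial growth.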

Staphylococcus aureus [13] = test: Potency index, ratio of vancomycin MIC to compound MIC for antibacterial activity against vancomycin-resistant Staphylococcus aureus VRS10; type: functional
Staphylococcus aureus [14] = test: Potency index, ratio of vancomycin MIC to compound MIC for antibacterial activity against vancomycin-resistant Staphylococcus aureus VRS11a; type: functional
Staphylococcus aureus [15] = test: Potency index, ratio of vancomycin MIC to compound MIC for antibacterial activity against vancomycin-resistant Staphylococcus aureus VRS12; type: functional
Staphylococcus aureus [16] = test: Ratio of MBC to MIC for methicillin-resistant Staphylococcus aureus USA300; type: functional
Method in brief: (§2)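 MBC/MIC ratio. […] MBC by plating no-growth wells onto tryptic soy agar at 37 °C for at least 18 h; taken as the concentration giving 99.9% growth inhibition.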

Staphylococcus aureus [17] = test: Ratio of MBC to MIC for methicillin-resistant Staphylococcus aureus NRS107; type: functional; method in brief: as §2
Staphylococcus aureus [18] = test: Ratio of MBC to MIC for methicillin-resistant Staphylococcus aureus NRS119; type: functional; method in brief: as §2
Staphylococcus aureus [19] = test: Ratio of MBC to MIC for methicillin-resistant Staphylococcus aureus NRS123 (USA400); type: functional; method in brief: as §2
Staphylococcus aureus [20] = test: Ratio of MBC to MIC for vancomycin-resistant Staphylococcus aureus VRS10; type: functional; method in brief: as §2
Staphylococcus aureus [21] = test: Ratio of MBC to MIC for vancomycin-resistant Staphylococcus aureus VRS11a; type: functional; method in brief: as §2
Staphylococcus aureus [22] = test: Ratio of MBC to MIC for vancomycin-resistant Staphylococcus aureus VRS12; type: functional; method in brief: as §2
Staphylococcus aureus [23] = test: Bactericidal activity against methicillin-resistant Staphylococcus aureus NRS123 (USA400) at 4 times MIC after 24 hrs by time kill assay; type: functional, organism-based
J774 = test: Cytotoxicity against mouse J774 cells assessed as reduction in cell viability up to 16 ug/ml after 24 hrs by MTS assay; type: cell-based; conditions: j774, 24 h
Method in brief: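 J774 murine macrophages were grown in DMEM with 10% FBS at 37 °C, 5% CO2. Compounds were tested at 8, 16 and 32 μg/mL in triplicate for 24 h, with a DMSO-matched control. MTS was added for 4 h and absorbance read at 490 nm. Viability is given as % of DMSO control (mean ± SD); Student t-test with Holm-Sidak test.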

Staphylococcus aureus [24] = test: Antibacterial activity against methicillin-resistant Staphylococcus aureus NRS123 (USA400) infected in mouse J774 cells at 16 ug/ml after 24 hrs; type: functional, organism-based
Method in brief: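 J774 macrophages grown in DMEM with 10% FBS at 37 °C, 5% CO2. Infected with USA400 at MOI ~100:1 for 1 h, then washed with gentamicin 50 μg/mL. Treated in triplicate wells for 24 h, washed with gentamicin again and lysed with 0.1% Triton X-100. Lysate plated on tryptic soy agar for 18–22 h; CFU/mL counted.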

HRT-18 cell line = test: Cytotoxicity against human HRT18 cells assessed as reduction in cell viability up to 32 ug/ml after 2 hrs by MTS assay; type: cell-based; conditions: hrt-18, 2 h
[25] = Selectivity index, ratio of toxic concentration for human HRT18 cells to MIC for methicillin-resistant Staphylococcus aureus; type: toxicity; conditions: read-out: Selectivity Index
Staphylococcus aureus [26] = test: Antibacterial activity against methicillin-resistant Staphylococcus aureus USA300 infected in Caenorhabditis elegans AU37 assessed as reduction in bacterial burden at 20 ug/ml after 18 hrs relative to control; type: functional; parameters: scale not given: the % may be the effect or the level left
Method in brief: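 L4-stage C. elegans AU37 infected on USA300 lawns for 6 h and washed with M9 buffer. 25–30 worms per well exposed to 20 μg/mL for 18 h, in triplicate. Worms then lysed and plated on TSA with 5 μg/mL nalidixic acid for 17 h at 37 °C. CFU per worm expressed as % reduction versus PBS.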

Staphylococcus aureus [27] = test: Antibacterial activity against methicillin-resistant Staphylococcus aureus USA300 in Balb/c mouse skin infection model assessed as reduction in bacterial burden in wounded skin area at 2% administered topically twice daily for 5 consecutive days measured 12 hrs post last dose relative to control; type: functional; parameters: scale not given: the % may be the effect or the level left
Method in brief: (§3)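 Female Balb/c mice, 8 weeks old, n=5 per group. Intradermal injection of 40 μL of 1.32×10^9 CFU/mL USA300; a wound formed by ~66 h. Treated topically with a 2% suspension in petroleum jelly twice daily for 5 days; the vehicle group served as control. Wounds excised 12 h after the last dose, homogenized in PBS and plated on mannitol salt agar; sites also observed for redness and swelling.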

Staphylococcus aureus [28] = test: Bactericidal activity against methicillin-resistant Staphylococcus aureus USA300 at 4 times MIC after 24 hrs by time kill assay; type: functional, organism-based
Mus musculus [29] = test: Induction of inflammation in Balb/c mouse infected with methicillin-resistant Staphylococcus aureus USA300 assessed as redness around wounded skin area at 2% administered topically twice daily for 5 consecutive days measured 12 hrs post last dose relative to control; type: organism-based; conditions: in vivo, topical_or_ocular; method in brief: as §3
Mus musculus [30] = test: Induction of inflammation in Balb/c mouse infected with methicillin-resistant Staphylococcus aureus USA300 assessed as swelling around wounded skin area at 2% administered topically twice daily for 5 consecutive days measured 12 hrs post last dose; type: organism-based; conditions: in vivo, topical_or_ocular; method in brief: as §3
Mus musculus [31] = test: Toxicity in wounded skin area of Balb/c mouse infected with methicillin-resistant Staphylococcus aureus USA300 at 2% administered topically twice daily for 5 consecutive days measured 12 hrs post last dose; type: organism-based; conditions: in vivo, topical_or_ocular; method in brief: as §3
Staphylococcus aureus [32] = test: Antibacterial activity against methicillin-resistant Staphylococcus aureus USA300 after 20 hrs by broth microdilution assay; type: functional; conditions: USA300, 20 h; method in brief: as §1
Staphylococcus aureus [33] = test: Bactericidal activity against methicillin-resistant Staphylococcus aureus NRS107 up to 18 hrs by broth microdilution assay; type: functional; conditions: NRS107, 18 h, read-out: MBC99.9
[34] = Apparent permeability from apical to basolateral side in human Caco2 cells at 10 uM after 60 mins by LC-MS/MS analysis; type: ADME, cell-based; conditions: caco-2, 1 h
Method in brief: (§4)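 Caco-2 monolayers were seeded at 1 × 10^5 cells/cm2 and differentiated for three weeks. Test article was at 10 μM (1% DMSO) in HBSS-MES pH 6.5 or HBSS-HEPES pH 7.4 and added to the donor side. Incubation ran 60 min (A→B) or 40 min (B→A), and receiver buffer was analysed by LC/MS/MS. Lucifer yellow and fluorescein checked monolayer integrity. Efflux ratio = Papp(B→A)/Papp(A→B).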

[35] = Apparent permeability from basolateral to apical side in human Caco2 cells at 10 uM after 60 mins by LC-MS/MS analysis; type: ADME, cell-based; conditions: caco-2, 1 h
[36] = Efflux ratio of apparent permeability in human Caco2 cells at 10 uM after 60 mins by LC-MS/MS analysis; type: ADME, cell-based; conditions: caco-2, 1 h; method in brief: as §4

Compound	MIC (Staphylococcus aureus [1])	MBC (Staphylococcus aureus [2])	MIC (Staphylococcus aureus [3])	MBC (Staphylococcus aureus [4])	MIC (Staphylococcus aureus [7])	MBC (Staphylococcus aureus [8])	MIC (Staphylococcus aureus [9])	MIC (Staphylococcus aureus [11])	MBC (Staphylococcus aureus [12])	Ratio (Staphylococcus aureus [13])	Ratio (Staphylococcus aureus [14])	Ratio (Staphylococcus aureus [15])	Ratio (Staphylococcus aureus [17])	Ratio (Staphylococcus aureus [18])	Ratio (Staphylococcus aureus [20])	Ratio (Staphylococcus aureus [21])	Ratio (Staphylococcus aureus [22])	Activity (Staphylococcus aureus [23])	Activity (J774)	Activity (Staphylococcus aureus [24])	also measured
CCCCCC#Cc1ccc(-c2nc(C)c(/C(C)=N/NC(=N)N)s2)cc1	2 µg/mL (≈ 5.44 µM)	4 µg/mL (≈ 10.9 µM)	2 µg/mL (≈ 5.44 µM)	2 µg/mL (≈ 5.44 µM)	2 µg/mL (≈ 5.44 µM)	2 µg/mL (≈ 5.44 µM)	1 µg/mL (≈ 2.72 µM)	2 µg/mL (≈ 5.44 µM)	2 µg/mL (≈ 5.44 µM)	>100	>100	8	<=3	<=3	<=3	<=3	<=3	Active	Non-Toxic	Active	MIC (Staphylococcus aureus [5]): 2 µg/mL (≈ 5.44 µM); MBC (Staphylococcus aureus [6]): 2 µg/mL (≈ 5.44 µM); MBC (Staphylococcus aureus [10]): 2 µg/mL (≈ 5.44 µM); Ratio (Staphylococcus aureus [16]): <=3; Ratio (Staphylococcus aureus [19]): <=3; Activity (HRT-18 cell line): Non-Toxic; selectivity ratio [25]: 7 to 31; Activity (Staphylococcus aureus [26]): 90%; Activity (Staphylococcus aureus [27]): 71%; Activity (Staphylococcus aureus [28]): Active; Activity (Mus musculus [29]): Non-Toxic; Activity (Mus musculus [30]): Non-Toxic; Activity (Mus musculus [31]): Non-Toxic
CCCC#Cc1ccc(-c2nc(C)c(/C(C)=N/NC(=N)N)s2)cc1	1 µg/mL (≈ 2.95 µM)	8 µg/mL (≈ 23.6 µM)	1 µg/mL (≈ 2.95 µM)	1 µg/mL (≈ 2.95 µM)	1 µg/mL (≈ 2.95 µM)	2 µg/mL (≈ 5.89 µM)	≤ 0.5 µg/mL	1 µg/mL (≈ 2.95 µM)	1 µg/mL (≈ 2.95 µM)	>100	>100	16	<=3	<=3	<=3	<=3	<=3	Active	Non-Toxic	Active	MIC (Staphylococcus aureus [32]): 1 µg/mL (≈ 2.95 µM); MBC (Staphylococcus aureus [33]): 1 µg/mL (≈ 2.95 µM); Ratio (Staphylococcus aureus [16]; read-out: Ratio): 8; Activity (HRT-18 cell line): Non-Toxic; selectivity ratio [25]: 7 to 31; Activity (Staphylococcus aureus [28]): Active
CNC(=C[N+](=O)[O-])NCCSCc1ccc(CN(C)C)o1 [RANITIDINE]																					Papp [34]: 0.27 ×10⁻⁶ cm/s; Papp [35]: 1.71 ×10⁻⁶ cm/s; Ratio [36]: 6.3

— ChEMBL document CHEMBL4196022, “Alkynyl-containing phenylthiazoles: Systemically active antibacterial agents effective against methicillin-resistant Staphylococcus aureus (MRSA)” (Eur J Med Chem, 2018)
